Results published in ChEMBL document CHEMBL3352233, “N-[6-(4-butanoyl-5-methyl-1H-pyrazol-1-yl)pyridazin-3-yl]-5-chloro-1-[2-(4-methylpiperazin-1-yl)-2-oxoethyl]-1H-indole-3-carboxamide (SAR216471), a novel intravenous and oral, reversible, and directly acting P2Y12 antagonist” (J Med Chem, 2014).
Active and inactive are the calls of the source. The rule behind the calls is not given here.

How the values were obtained:
[1] = Metabolic stability in human liver microsomes assessed as compound metabolism after 20 mins incubation in presence of 1 mM NADPH; assay type: ADME; settings: liver microsomes, read-out: Drug metabolism
In short: (§1)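 Hepatic microsomal fractions are incubated with compound for 20 min with 1 mM NADPH. Result is reported as % metabolized, i.e. 100 minus % unchanged compound.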

[2] = Metabolic stability in rat liver microsomes assessed as compound metabolism after 20 mins incubation in presence of 1 mM NADPH; assay type: ADME; settings: liver microsomes, read-out: Drug metabolism; in short: as §1
Rattus norvegicus = assay: Ex vivo inhibition of platelet aggregation in Sprague-Dawley rat at 10 mg/kg, po after 2 hrs; assay type: functional; settings: for inhibition in vivo at 10 mg/kg: Rattus norvegicus, Sprague-Dawley, po, 2 h
In short: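 Male Sprague−Dawley rats (250−300 g), 6 per batch, are dosed by stomach tube at 10 mL/kg of a 1 mg/mL solution in 5% glucose water containing 5% Cremophor and 3% glycofurol. At 2 h, aortic blood is drawn into 3.8% citrate (1:9) under pentobarbital. PRP is prepared at 300g for 5 min. ADP aggregation is read as the 6-min absorbance AUC and expressed as % inhibition.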

P2Y purinoceptor 12 = P2Y purinoceptor 12 (Homo sapiens, UniProt Q9H244); assay: Displacement of [33P]2MeS-ADP from P2Y12 receptor (unknown origin) transfected in CHO cells after 30 mins by scintillation counting analysis; assay type: cell-based
Sequence of P2Y purinoceptor 12 (Q9H244 whole entry): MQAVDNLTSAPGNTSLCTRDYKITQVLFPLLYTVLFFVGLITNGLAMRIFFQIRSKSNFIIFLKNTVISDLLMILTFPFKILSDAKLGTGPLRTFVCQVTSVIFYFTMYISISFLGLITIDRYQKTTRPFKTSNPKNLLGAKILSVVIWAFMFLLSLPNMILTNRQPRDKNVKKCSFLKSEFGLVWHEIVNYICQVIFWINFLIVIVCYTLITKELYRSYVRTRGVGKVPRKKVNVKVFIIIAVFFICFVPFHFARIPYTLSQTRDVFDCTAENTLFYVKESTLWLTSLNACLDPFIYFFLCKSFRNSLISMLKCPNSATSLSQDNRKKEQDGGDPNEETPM
In short: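 P2Y12-expressing CHO cells (35 × 10³/sample) in PBS with 1 mM EDTA and 0.2% BSA are exposed to compound for 30 min. [³³P]2-MeS-ADP (0.16 nM) is then added for 15 min at 20 °C, in triplicate. Filtration separates free from bound ligand, followed by scintillation counting. Nonspecific binding uses 1 mM unlabeled ADP. IC50 comes from a four-parameter logistic fit with asymptotes fixed at 0 and 100. n = 2.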

[3] = Permeability across human Caco2 cells; assay type: ADME, cell-based; settings: Caco-2, read-out: permeability
In short: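 Permeation is measured across a Caco2 cell monolayer and reported in 10⁻⁷ cm·s⁻¹.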

CCCC(=O)c1cnn(-c2ccc(NC(=O)c3cn(CC(=O)N4CCN(C)CC4)c4cc(C)c(C)cc34)cc2)c1C.Cl
metabolised at 20 min [1]: 50% | metabolised at 20 min [2]: 52% | inhibition in vivo at 10 mg/kg (Rattus norvegicus): 37% | IC50 (P2Y purinoceptor 12): 39 nM | Papp [3]: 5.9 ×10⁻⁶ cm/s

CCCC(=O)c1cnn(-c2ccc(NC(=O)c3cn(CC(=O)O)c4ccc(C)cc34)cc2)c1C
metabolised at 20 min [1]: 5% | metabolised at 20 min [2]: 1% | IC50 (P2Y purinoceptor 12): 0.9 nM

CCCC(=O)c1cnn(-c2ccc(NC(=O)c3cn(CC(=O)N4CCN(C(C)C)CC4)c4ccc(C)cc34)cc2)c1C
inhibition in vivo at 10 mg/kg (Rattus norvegicus): 15% | IC50 (P2Y purinoceptor 12): 82 nM

CCCC(=O)c1cnn(-c2ccc(NC(=O)c3cn(CC(=O)N4CCN(C)CC4)c4ccc(OC)cc34)cc2)c1C
metabolised at 20 min [1]: 68% | metabolised at 20 min [2]: 63% | IC50 (P2Y purinoceptor 12): 22 nM

CC(=O)c1cnn(-c2ccc(NC(=O)c3cn(CC(=O)N4CCN(C)CC4)c4ccc(Cl)cc34)cc2)c1C
metabolised at 20 min [1]: 40% | metabolised at 20 min [2]: 47% | IC50 (P2Y purinoceptor 12): 143 nM

CCCC(=O)c1cnn(-c2ccc(NC(=O)c3cn(CC(=O)N4CCN(CC(F)F)CC4)c4ccc(C)cc34)cc2)c1C
metabolised at 20 min [1]: 64% | metabolised at 20 min [2]: 27% | IC50 (P2Y purinoceptor 12): 19 nM | Papp [3]: 9.3 ×10⁻⁶ cm/s

CCCC(=O)c1cnn(-c2ccc(NC(=O)c3cn(CC(=O)N4CCN(CCOC)CC4)c4ccc(C)cc34)cc2)c1C
metabolised at 20 min [1]: 53% | metabolised at 20 min [2]: 32% | IC50 (P2Y purinoceptor 12): 20 nM | Papp [3]: 7.4 ×10⁻⁶ cm/s

CCCC(=O)c1cnn(-c2ccc(NC(=O)c3cn(CC(=O)N4CCN(Cc5ccc(F)cc5)CC4)c4ccc(C)cc34)cc2)c1C
metabolised at 20 min [1]: 63% | metabolised at 20 min [2]: 27% | IC50 (P2Y purinoceptor 12): 12 nM | Papp [3]: 1.7 ×10⁻⁶ cm/s

CCCC(=O)c1cnn(-c2ccc(NC(=O)c3cn(CC(=O)N4CCN(C)C(C)C4)c4ccc(C)cc34)cc2)c1C (configuration not stated)
metabolised at 20 min [1]: 65% | metabolised at 20 min [2]: 45% | IC50 (P2Y purinoceptor 12): 27 nM | Papp [3]: 5.5 ×10⁻⁶ cm/s

CCCC(=O)c1cnn(-c2ccc(NC(=O)c3cn(CC(=O)O)c4cc(C)c(C)cc34)cc2)c1C
metabolised at 20 min [1]: 4% | metabolised at 20 min [2]: 2% | IC50 (P2Y purinoceptor 12): 5.1 nM

CCCC(=O)c1cnn(-c2ccc(NC(=O)c3cn(CC(=O)N4CCN(CCO)CC4)c4ccc(C)cc34)cc2)c1C
metabolised at 20 min [1]: 16% | metabolised at 20 min [2]: 17% | IC50 (P2Y purinoceptor 12): 41 nM | Papp [3]: 0.2 ×10⁻⁶ cm/s

CCCC(=O)c1cnn(-c2ccc(NC(=O)c3cn(CC(=O)N4CCN(C)CC4)c4cc(C)c(Cl)cc34)cc2)c1C
metabolised at 20 min [1]: 36% | metabolised at 20 min [2]: 23% | inhibition in vivo at 10 mg/kg (Rattus norvegicus): 31% | IC50 (P2Y purinoceptor 12): 34 nM | Papp [3]: 3.6 ×10⁻⁶ cm/s

CCCC(=O)c1cnn(-c2ccc(NC(=O)c3cn(CC(=O)N4C[C@@H]5C[C@@H](O)CN5C[C@@H]4C)c4ccc(C)cc34)cc2)c1C
metabolised at 20 min [1]: 61% | metabolised at 20 min [2]: 25% | IC50 (P2Y purinoceptor 12): 15 nM

CCCC(=O)c1cnn(-c2ccc(NC(=O)c3cn(CC(=O)N[C@H]4CCNC4)c4ccc(C)cc34)cc2)c1C
IC50 (P2Y purinoceptor 12): 61 nM

CCOC(=O)c1c(C)nn(-c2ccc(NC(=O)Nc3ccccc3OCCCC(=O)O)cc2)c1C
IC50 (P2Y purinoceptor 12): 80 nM

CCCC(=O)c1cnn(-c2ccc(NC(=O)c3cn(CC(=O)N4CCN(CCO)CC4)c4ccc(Cl)cc34)cc2)c1C
metabolised at 20 min [1]: 14% | metabolised at 20 min [2]: 6% | inhibition in vivo at 10 mg/kg (Rattus norvegicus): 22% | IC50 (P2Y purinoceptor 12): 11 nM

CCCC(=O)c1cnn(-c2ccc(NC(=O)c3cn(CC(=O)N4CCN(C)CC4)c4cc(Cl)c(Cl)cc34)cc2)c1C
IC50 (P2Y purinoceptor 12): 99 nM

CCCC(=O)c1cnn(-c2ccc(NC(=O)c3cn(CC(=O)N4CCCCC4CN)c4ccc(C)cc34)cc2)c1C (configuration not stated)
IC50 (P2Y purinoceptor 12): 111 nM

CCCC(=O)c1cnn(-c2ccc(NC(=O)c3cn(CC(=O)N4CCN(CCF)CC4)c4ccc(C)cc34)cc2)c1C
metabolised at 20 min [1]: 62% | metabolised at 20 min [2]: 36% | IC50 (P2Y purinoceptor 12): 19 nM | Papp [3]: 8.2 ×10⁻⁶ cm/s

CCCC(=O)c1cnn(-c2ccc(NC(=O)n3cc(CCCC(=O)O)c4ccc(C)cc43)cc2)c1C
IC50 (P2Y purinoceptor 12): 47 nM

CCCC(=O)c1cnn(-c2ccc(NC(=O)c3cn(CC(=O)N4CCN(CC(=O)N(C)C)CC4)c4ccc(Cl)cc34)cc2)c1C
metabolised at 20 min [1]: 28% | metabolised at 20 min [2]: 7% | inhibition (Rattus norvegicus): inactive | IC50 (P2Y purinoceptor 12): 11 nM

CCCC(=O)c1cnn(-c2cnc(NC(=O)c3cn(CC(=O)N4CCN(C)CC4)c4ccc(Cl)cc34)cn2)c1C
IC50 (P2Y purinoceptor 12): 275 nM

CCCC(=O)c1cnn(-c2ccc(NC(=O)c3cn(CC(=O)N4CCCC(NC)C4)c4ccc(C)cc34)cc2)c1C (configuration not stated)
IC50 (P2Y purinoceptor 12): 65 nM

CCCC(=O)c1cnn(-c2ccc(NC(=O)c3cn(CC(=O)N4CCN(C5CC5)CC4)c4ccc(C)cc34)cc2)c1C
IC50 (P2Y purinoceptor 12): 44 nM

CCC(=O)c1cnn(-c2ccc(NC(=O)c3cn(CC(=O)N4CCN(C)CC4)c4ccc(Cl)cc34)cc2)c1C
metabolised at 20 min [1]: 32% | metabolised at 20 min [2]: 25% | IC50 (P2Y purinoceptor 12): 336 nM

CCCC(=O)c1cnn(-c2ccc(NC(=O)c3cn(CC(=O)NC4CCN(C)CC4)c4ccc(C)cc34)cc2)c1C
IC50 (P2Y purinoceptor 12): 139 nM

CCCC(=O)c1cnn(-c2ccc(NC(=O)c3cn(CC(=O)NCCN(C)C)c4ccc(C)cc34)cc2)c1C
IC50 (P2Y purinoceptor 12): 92 nM

CCCC(=O)c1cnn(-c2ccc(NC(=O)c3cn(CC(=O)N4CCN(C)CC4)c4ccc(F)cc34)cc2)c1C
IC50 (P2Y purinoceptor 12): 142 nM

CCCCN1CCN(C(=O)Cn2cc(C(=O)Nc3ccc(-n4ncc(C(=O)CCC)c4C)cc3)c3cc(C)ccc32)CC1
IC50 (P2Y purinoceptor 12): 121 nM

CCCC(=O)c1cnn(-c2ccc(NC(=O)c3cn(CC(=O)O)c4ccc(C)c(C)c34)cc2)c1C
IC50 (P2Y purinoceptor 12): 272 nM

CCCC(=O)c1cnn(-c2ccc(NC(=O)c3c(C)n(CC(=O)O)c4ccc(C)cc34)cc2)c1C
IC50 (P2Y purinoceptor 12): 84 nM

CCCC(=O)c1cnn(-c2ccc(NC(=O)c3cn(CC(=O)NCCn4ccnc4)c4ccc(C)cc34)cc2)c1C
IC50 (P2Y purinoceptor 12): 61 nM

CCCC(=O)c1cnn(-c2ccc(NC(=O)c3cn(CC(=O)N4CC(C)N(C)C(C)C4)c4ccc(C)cc34)cc2)c1C (configuration not stated)
IC50 (P2Y purinoceptor 12): 28 nM

Cc1c(C(=O)CCC(F)(F)F)cnn1-c1ccc(NC(=O)c2cn(CC(=O)N3CCN(C)CC3)c3ccc(Cl)cc23)cc1
metabolised at 20 min [1]: 6% | metabolised at 20 min [2]: 3% | IC50 (P2Y purinoceptor 12): 574 nM

CCCC(=O)c1cnn(-c2ccc(NC(=O)c3cn(CCC(=O)O)c4ccc(C)cc34)cc2)c1C
IC50 (P2Y purinoceptor 12): 7 nM

CCCC(=O)c1cnn(-c2ccc(NC(=O)c3cn(CC(=O)N4CCN(C)CC4)c4cc(Br)c(C)cc34)cc2)c1C
IC50 (P2Y purinoceptor 12): 118 nM

CCCC(=O)c1cnn(-c2ccc(NC(=O)c3cn(CC(=O)N(C)C4CCN(C)C4)c4ccc(C)cc34)cc2)c1C (configuration not stated)
IC50 (P2Y purinoceptor 12): 47 nM

CCCC(=O)c1cnn(-c2ccc(NC(=O)c3cn(CC(=O)N4CCN(C)CC4)c4ccc(C#N)cc34)cc2)c1C
IC50 (P2Y purinoceptor 12): 76 nM

CCCC(=O)c1cnn(-c2ccc(NC(=O)c3cn(CC(=O)N4CC5CCN(C)C5C4)c4ccc(C)cc34)cc2)c1C (configuration not stated)
IC50 (P2Y purinoceptor 12): 89 nM

CCCC(=O)c1cnn(-c2ccc(OC(=O)c3cn(CC(=O)N4CCN(C)CC4)c4ccc(Cl)cc34)cc2)c1C
IC50 (P2Y purinoceptor 12): 480 nM

CCCC(=O)c1cnn(-c2ccc(NC(=O)c3cn(CC(=O)NC(C)CN(C)C)c4ccc(C)cc34)cc2)c1C (configuration not stated)
IC50 (P2Y purinoceptor 12): 88 nM

CCCC(=O)c1cnn(-c2ccc(NC(=O)c3cn(CC(=O)N(C)CCNC)c4ccc(C)cc34)cc2)c1C
IC50 (P2Y purinoceptor 12): 94 nM

CCCC(=O)c1cnn(-c2ccc(NC(=O)c3cn(CC(=O)NC4CCCN(C)C4)c4ccc(C)cc34)cc2)c1C (configuration not stated)
IC50 (P2Y purinoceptor 12): 71 nM

CCCC(=O)c1cnn(-c2ccc(NC(=O)c3cn(CC(=O)N4CCN5CCCC5C4)c4ccc(C)cc34)cc2)c1C (configuration not stated)
IC50 (P2Y purinoceptor 12): 76 nM

CCCC(=O)c1cnn(-c2ccc(N(C)C(=O)c3cn(CC(=O)O)c4ccc(C)cc34)cc2)c1C
IC50 (P2Y purinoceptor 12): 304 nM
